Data reported in paper PMC5598404 (Toxicology Reports, 2015).

Legend:
[1] = tested on: human breast cancer Sk-Br-3 cells; experiment: CytoTox 96 Non-Radioactive Cytotoxicity Assay, breast cancer Sk-Br-3 cells; format: cell-based
How it was run: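 Sk-Br-3 cells (ATCC) were kept in ATCC-formulated medium under 5% CO2 at 37 °C, plated at 10,000 cells/well and grown to 70–80% confluence. They were then exposed for 24 h or 48 h to test compounds from DMSO stocks at 400, 200, 100, 50 and 25 μg/mL. Cells given 2% DMSO (final) were the negative control. Cytotoxicity was read by CytoTox 96 kit in three independent experiments, each run in triplicate.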

[2] = tested on: human breast cancer MCF7 cells; experiment: CytoTox 96 Non-Radioactive Cytotoxicity Assay, breast cancer MCF7 cells; format: cell-based; settings: MCF7, 12.5-200 μg/mL, 24 h and 48 h
How it was run: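 MCF7 cells from ATCC, grown in ATCC-formulated medium at 37 °C and 5% CO2. Seeded at 10,000 cells/well and grown to 70–80% confluence. Test compounds (DMSO stocks) were added at 200, 100, 50, 25 and 12.5 μg/mL (≈ μM, MW ~1000) for 24 h and 48 h. Negative control was 2% final DMSO. Read by CytoTox 96 kit; three independent experiments, each in triplicate.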

[3] = contain methionine sulfoxide in their ring; cited from earlier work

## NαC-[Met-Leu-Val-Phe-Pro-Leu-Phe-Ile] (head to tail) [[MetO]-LOB1, [1-8-NαC],[1-Rs,Ss-MetO]-linusorb-B1]
[1]; Sk-Br-3, 24 h exposure, 400 μg/mL, three independent experiments in triplicate
  Cytotoxicity towards Sk-Br-3 cells, 24 h, 400 μg/mL: 28%
[1]; Sk-Br-3, 24 h exposure, 25-400 μg/mL
  Concentration dependence of cytotoxicity towards Sk-Br-3 cells: only showed cytotoxicity at 400 μg/mL
[1]; Sk-Br-3, 48 h exposure, 400 μg/mL, three independent experiments in triplicate
  Cytotoxicity towards Sk-Br-3 cells, 48 h, 400 μg/mL: maintained their respective cytotoxicity
[2]
  Effect on MCF7 cells (in words): small cytoprotective effects
[3]
  Relative hydrophobicity of methionine sulfoxide LOBs: less hydrophobic than their methionine containing counterparts
